Results on five molecules are retold here after ChEMBL document CHEMBL1128531 (J Med Chem, 1995).

Activity calls are given as the source filed them. The calls are words filed in the database; no cut-off is given here.

The target of assay [1] is T1, D(2) dopamine receptor (Homo sapiens, UniProt P14416). Kind of assay: Adenylate cyclase assay carried out in LTK cells transfected with human Dopamine receptor D2. In kind it is cell-based.
Assay [2] has as its target T2, D(1A) dopamine receptor (Homo sapiens, UniProt P21728). Kind of assay: Adenylate cyclase assay carried out in LTK cells transfected with human Dopamine receptor D1. In kind it is cell-based.
The target of assay [3] is T2, D(1A) dopamine receptor. Kind of assay: Binding affinity against cloned human Dopamine receptor D1 using [125I]-SCH 23982 as radioligand transfected in HEK cells. In kind it is cell-based, HEK293.
The target in assay [4] is T1, D(2) dopamine receptor. The experiment in a line: Binding affinity against cloned human Dopamine receptor D2 using [3H]spiperone as radioligand transfected in LTK cells.
A further assay concerns Rattus norvegicus. Kind of assay: Ability to produce robust rotation in the lesioned rat after subcutaneous administration. In kind it is functional. The settings on record: sc.
Assay [5] addresses T1, D(2) dopamine receptor.
For assay [6], the target named is T1, D(2) dopamine receptor. The experiment in a line: Intrinsic activity relative to dopamine for human Dopamine receptor D2 at 10 uM. The method in brief:
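Adenylate cyclase functional assay in LTK cells transfected with the human D2 receptor. […] Values are mean ± SEM over the stated number of experiments.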

Assay [7] addresses Beta-2 adrenergic receptor (Homo sapiens, UniProt P07550). The experiment in a line: Binding affinity against Beta-2 adrenergic receptor.
Assay [8] concerns the target Beta-1 adrenergic receptor (Homo sapiens, UniProt P08588). The experiment in a line: Binding affinity against Beta-1 adrenergic receptor.
Assay [9] has as its target T3, 5-hydroxytryptamine receptor 1A (Mus musculus, UniProt Q64264).
T3 sequence (Q64264 whole entry): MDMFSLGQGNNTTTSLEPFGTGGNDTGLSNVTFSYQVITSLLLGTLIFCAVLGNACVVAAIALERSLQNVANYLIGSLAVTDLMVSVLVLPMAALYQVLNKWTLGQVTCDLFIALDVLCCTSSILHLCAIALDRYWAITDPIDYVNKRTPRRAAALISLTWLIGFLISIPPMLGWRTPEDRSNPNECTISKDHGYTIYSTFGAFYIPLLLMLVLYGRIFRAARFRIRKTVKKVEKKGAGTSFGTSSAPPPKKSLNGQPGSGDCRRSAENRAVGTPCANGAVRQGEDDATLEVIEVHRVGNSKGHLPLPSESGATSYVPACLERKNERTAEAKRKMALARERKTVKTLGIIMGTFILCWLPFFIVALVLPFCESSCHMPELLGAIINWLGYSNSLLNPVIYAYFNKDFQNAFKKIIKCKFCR
Kind of assay: Binding affinity against serotonergic 5-HT1a receptor.

For assay [10], the target named is T4, 5-hydroxytryptamine receptor 2C (Rattus norvegicus, UniProt P08909).
T4 sequence (P08909 whole entry): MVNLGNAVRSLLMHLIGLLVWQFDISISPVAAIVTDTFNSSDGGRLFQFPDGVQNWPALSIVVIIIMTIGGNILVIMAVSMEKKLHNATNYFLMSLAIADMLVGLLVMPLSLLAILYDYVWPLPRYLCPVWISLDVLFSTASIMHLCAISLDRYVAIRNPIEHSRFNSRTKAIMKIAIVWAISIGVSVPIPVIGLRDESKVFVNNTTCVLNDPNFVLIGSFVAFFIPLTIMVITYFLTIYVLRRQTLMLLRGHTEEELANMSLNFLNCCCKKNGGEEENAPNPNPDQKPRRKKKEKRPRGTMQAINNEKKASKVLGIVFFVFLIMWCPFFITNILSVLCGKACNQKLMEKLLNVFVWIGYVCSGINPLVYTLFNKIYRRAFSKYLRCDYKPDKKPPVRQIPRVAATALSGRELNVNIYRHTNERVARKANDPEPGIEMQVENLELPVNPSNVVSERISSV
Kind of assay: Binding affinity against serotonergic 5-HT1c receptor.

Assay [11] addresses 5-hydroxytryptamine receptor 2A (Bos taurus, UniProt Q75Z89). Kind of assay: Binding affinity against serotonergic 5-HT2 receptor.

T1 sequence (P14416 whole entry): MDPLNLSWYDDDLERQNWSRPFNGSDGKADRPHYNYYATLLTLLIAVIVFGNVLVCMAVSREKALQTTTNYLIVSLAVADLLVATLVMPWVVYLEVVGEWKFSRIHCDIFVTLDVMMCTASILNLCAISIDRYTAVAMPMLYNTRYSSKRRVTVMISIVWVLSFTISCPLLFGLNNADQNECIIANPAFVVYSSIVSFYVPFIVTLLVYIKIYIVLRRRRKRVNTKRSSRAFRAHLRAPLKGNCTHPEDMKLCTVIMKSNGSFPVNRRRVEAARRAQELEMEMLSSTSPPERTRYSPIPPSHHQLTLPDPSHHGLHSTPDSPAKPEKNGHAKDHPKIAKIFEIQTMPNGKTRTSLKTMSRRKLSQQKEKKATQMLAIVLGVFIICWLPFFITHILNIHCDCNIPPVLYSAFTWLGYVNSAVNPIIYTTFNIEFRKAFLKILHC
T2 sequence (P21728 whole entry): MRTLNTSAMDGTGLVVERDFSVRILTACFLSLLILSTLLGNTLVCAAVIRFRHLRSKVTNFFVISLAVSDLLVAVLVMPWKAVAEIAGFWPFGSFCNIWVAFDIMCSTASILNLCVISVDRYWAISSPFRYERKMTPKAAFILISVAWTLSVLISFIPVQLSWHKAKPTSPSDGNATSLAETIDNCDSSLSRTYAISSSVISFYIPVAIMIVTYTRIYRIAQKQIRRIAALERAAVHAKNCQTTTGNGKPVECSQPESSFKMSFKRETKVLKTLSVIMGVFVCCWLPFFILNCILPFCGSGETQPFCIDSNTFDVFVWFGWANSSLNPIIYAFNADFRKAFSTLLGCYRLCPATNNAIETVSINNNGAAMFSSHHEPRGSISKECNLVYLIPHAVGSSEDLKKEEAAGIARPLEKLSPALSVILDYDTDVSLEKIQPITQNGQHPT
Beta-1 adrenergic receptor, sequence (P08588 whole entry): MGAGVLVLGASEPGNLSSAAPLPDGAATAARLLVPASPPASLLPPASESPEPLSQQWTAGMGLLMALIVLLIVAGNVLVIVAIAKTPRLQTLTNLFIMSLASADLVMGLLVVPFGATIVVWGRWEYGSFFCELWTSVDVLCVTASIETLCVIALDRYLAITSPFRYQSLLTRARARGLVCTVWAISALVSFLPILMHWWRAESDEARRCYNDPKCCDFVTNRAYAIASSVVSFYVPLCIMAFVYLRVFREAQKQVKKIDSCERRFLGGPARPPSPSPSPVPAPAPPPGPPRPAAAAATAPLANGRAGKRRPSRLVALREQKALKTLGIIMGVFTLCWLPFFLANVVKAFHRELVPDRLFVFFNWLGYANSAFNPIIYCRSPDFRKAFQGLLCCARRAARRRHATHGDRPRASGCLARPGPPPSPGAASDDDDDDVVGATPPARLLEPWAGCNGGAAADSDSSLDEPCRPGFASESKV
5-hydroxytryptamine receptor 2A, sequence (Q75Z89 whole entry): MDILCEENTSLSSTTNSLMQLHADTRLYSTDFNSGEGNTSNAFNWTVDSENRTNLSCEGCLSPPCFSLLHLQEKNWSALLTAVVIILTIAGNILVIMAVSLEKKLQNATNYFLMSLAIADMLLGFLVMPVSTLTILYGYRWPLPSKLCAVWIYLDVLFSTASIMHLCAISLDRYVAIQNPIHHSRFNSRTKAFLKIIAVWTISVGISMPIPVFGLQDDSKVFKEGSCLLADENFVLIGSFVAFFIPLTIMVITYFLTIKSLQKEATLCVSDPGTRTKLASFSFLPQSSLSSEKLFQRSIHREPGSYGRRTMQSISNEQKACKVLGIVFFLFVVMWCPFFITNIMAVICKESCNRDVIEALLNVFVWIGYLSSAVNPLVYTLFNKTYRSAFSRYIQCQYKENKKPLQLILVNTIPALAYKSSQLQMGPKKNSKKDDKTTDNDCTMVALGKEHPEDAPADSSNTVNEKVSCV
Beta-2 adrenergic receptor, sequence (P07550 whole entry): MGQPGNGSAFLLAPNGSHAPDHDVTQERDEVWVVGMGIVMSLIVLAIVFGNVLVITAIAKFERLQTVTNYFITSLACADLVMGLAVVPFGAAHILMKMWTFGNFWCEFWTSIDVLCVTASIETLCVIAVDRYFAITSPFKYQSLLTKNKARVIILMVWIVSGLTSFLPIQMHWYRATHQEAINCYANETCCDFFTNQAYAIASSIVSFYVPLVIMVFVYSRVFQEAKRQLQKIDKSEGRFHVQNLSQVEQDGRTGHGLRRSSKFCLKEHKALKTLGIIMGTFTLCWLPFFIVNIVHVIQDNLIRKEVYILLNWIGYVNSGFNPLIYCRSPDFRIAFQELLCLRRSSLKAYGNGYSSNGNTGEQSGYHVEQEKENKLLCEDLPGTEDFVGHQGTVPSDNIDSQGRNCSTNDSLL

In general, EC50 refers to the concentration giving half of the maximal effect. The Ki is the dissociation constant of the complex between target and ligand, obtained from inhibition or displacement. Take `CCCc1cc2c(s1)CN[C@@H]1CCc3cc(O)c(O)cc3[C@@H]21` [A-86929]: the concentration for a half-maximal effect (EC50) at D(2) dopamine receptor [1] was determined as 3.9 µM; on D(1A) dopamine receptor [2] it was 0.009 µM. Also, the inhibitory constant (Ki) worked out at 0.049 µM on D(1A) dopamine receptor [3] and 0.71 µM on D(2) dopamine receptor [4].

As usually defined, the ED50 is the dose at which the effect has come halfway, by size or by number of responders. High values mean weaker potency, low ones greater potency. In turn, `Oc1cc2c(cc1O)[C@@H](c1ccccc1)CNCC2` [(R)-SKF-38393] yielded a median effective dose (ED50) in the assay on Rattus norvegicus of 0.02 µmol/kg. Also, on D(2) dopamine receptor [5], the IA result was “inactive”.

`NC[C@@H]1O[C@H](C23CC4CC(CC(C4)C2)C3)Cc2c1ccc(O)c2O`: on D(2) dopamine receptor [1], the EC50 is over 4 µM. This molecule also returned an IA on D(2) dopamine receptor [6] of 18%. The Ki at D(2) dopamine receptor [4] was determined as 1.55 µM.

For `CCCc1cc2c(s1)CN[C@H]1CCc3cc(O)c(O)cc3[C@H]21`, the half-maximal effective concentration (EC50) at D(2) dopamine receptor [1] is over 10 µM; on D(1A) dopamine receptor [2], 1.7 µM. The IA on D(2) dopamine receptor [6] was 3%. Moreover, the inhibition constant Ki on D(1A) dopamine receptor [3] turned out to be 3.05 µM; at D(2) dopamine receptor [4], 4.02 µM.

On to `Oc1cc2c(cc1O)[C@H]1c3ccccc3CN[C@@H]1CC2` [DIHYDREXIDINE], for which the Ki in [7] was 1.2 µM; in assay [8], 1.5 µM; in assay [9] it was over 3 µM; in assay [10], 2.4 µM; in assay [11] it was over 3 µM. Besides, the 50% effect level in the assay with Rattus norvegicus (ED50) was put at a dose of 0.04 µmol/kg.
